pIC50: −log10 of the molar value. Active and inactive are the calls of the source. The calls are words filed in the database; no cut-off is given here.
Key:
[1] = Hepatotoxicity in 6 hrs post fertilized transgenic l-fabp:EGFP zebrafish embryo assessed as change in liver area index up to 40 uM up to 120 hrs post fertilization by fluorescence assay; assay type: toxicity, Danio rerio; conditions: in vivo
In short: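 Tg(l-fabp:EGFP) zebrafish embryos exposed from 6 hpf. At 120 hpf, liver area index (liver area/lateral body area) and liver fluorescence assessed by in vivo imaging.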

Ebolavirus = experiment: Antiviral activity against Ebolavirus infected in mouse assessed as protection against viral infection at 10 mg/kg/day relative to control; assay type: functional
[2] = Myelotoxicity in 6 hrs post fertilized transgenic mpx:GFP zebrafish embryo assessed as reduction in neutrophil occurrence up to 40 uM measured at 72 hrs hrs post fertilization by fluorescence assay; set-up: species or system Danio rerio
In short: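 Tg(mpx:GFP) zebrafish embryos with GFP-labelled neutrophils were treated with compound. At 72 hpf, neutrophil fluorescence of the whole embryo and neutrophil occurrence were assessed.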

[3] = Drug uptake in C57Bl/6 mouse serum at 20 mg/kg/day, ip qd for 7 days measured at 24 hrs post last dose by UHPLC/MS analysis; assay type: ADME, organism-based; conditions: read-out: Drug uptake
In short: (§1)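 Serum from two mice dosed 20 mg/kg/day i.p. taken 24 h after the last dose. Compound quantified by UHPLC/MS and screened for M+2, M+16, M-2 and M+32 products or combinations.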

[4] = Solubility of the compound in pH 7.4 buffer by laser nephelometric method; assay type: physicochemical
In short: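 Solubility at pH 7.4 was measured by laser nephelometry (light scattering), in triplicate.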

Zaire ebolavirus [5] = experiment: Antiviral activity against VSV pseudotyped Ebolavirus Mayinga expressing GFP infected in human HeLa cells assessed as inhibition of viral infection up to 50 uM pre-incubated for 2 hrs followed by viral infection and measured after 8 hrs by high content imaging analysis; assay type: functional, organism-based; conditions: 1976
In short: (§2)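 HeLa cells pretreated 2 h with compound, then infected with rVSV-EBOV-GP-GFP (8 h) or VSV-GFP (6 h), and stained with Cell Mask Deep Red. Relative inhibition = 1 minus (% GFP-expressing cells normalised to mock). Mean ± SD of three replicates, representative of three independent experiments.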

[6] = Apparent permeability from apical to basolateral side in MDCK cells; assay type: ADME, cell-based, Canis lupus familiaris; conditions: dog
In short: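 Apparent permeability measured in MDCK cell monolayers, apical→basolateral and basolateral→apical directions, three biological replicates.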

Zaire ebolavirus [7] = experiment: Antiviral activity against Ebolavirus Mayinga infected in ip dosed Balb/c mouse assessed as protection against viral infection administered 2 hrs prior to viral infection daily for 6 days and measured for 14 days; assay type: functional, organism-based; conditions: 1976
Cytochrome P450 2D6 = Cytochrome P450 2D6 (Homo sapiens, UniProt P10635); experiment: Inhibition of CYP2D6 (unknown origin) using 3-(2-(N, N-Diethyl-N-methylamino)ethyl)-7-Methoxy-4-Methylcoumarin as substrate; assay type: ADME; conditions: read-out: INH
In short: (§3)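 CYP IC50 was taken from the net fluorescent signal after incubation at 37 °C for a set time with active cytochrome P450 enzyme and a fluorescent probe substrate.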

Cytochrome P450 3A4 [8] = target: T1, Cytochrome P450 3A4 (Homo sapiens, UniProt P08684); experiment: Inhibition of CYP3A4 (unknown origin) using 7-benzyloxyquinoline as substrate; assay type: ADME; in short: as §3
Zaire ebolavirus [9] = experiment: Antiviral activity against Ebolavirus Mayinga infected in Balb/c mouse assessed as protection against viral infection at 1 to 5 mg/kg, ip administered 2 hrs prior to viral infection daily for 6 days and measured for 14 days relative to control; assay type: functional, 1976
[10] = Stability in plasma (unknown origin) after 1 hr at 37 degC; assay type: ADME, cell-free; conditions: read-out: Stability
In short: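 Compound was incubated in plasma for 1 h at 37 °C, and the percent remaining was reported.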

[11] = Drug metabolism in C57Bl/6 mouse assessed as dehydrogenation metabolite formation at 20 mg/kg/day, ip qd for 7 days measured at 24 hrs post last dose by UHPLC/MS analysis; assay type: ADME, organism-based; conditions: in vivo; in short: as §1
Zaire ebolavirus [12] = experiment: Antiviral activity against VSV pseudotyped Ebolavirus Mayinga expressing GFP infected in human HeLa cells assessed as inhibition of viral infection at 2 uM pre-incubated for 2 hrs followed by viral infection and measured after 8 hrs by cell mask deep red staining based assay; assay type: functional, organism-based; conditions: 1976; in short: as §2
Cytochrome P450 2C19 = Cytochrome P450 2C19 (Homo sapiens, UniProt P33261); experiment: Inhibition of CYP2C19 (unknown origin) using CEC as substrate; assay type: ADME; in short: as §3
[13] = test system: Vesicular stomatitis virus; experiment: Antiviral activity against VSV expressing GFP infected in human HeLa cells assessed as inhibition of viral infection at 0.1 uM pre-incubated for 2 hrs followed by viral infection and measured after 6 hrs by cell mask deep red staining based assay; assay type: functional, organism-based; in short: as §2
HeLa [14] = experiment: Induction of lysosome suppression in human HeLa cells assessed as vesicular compartment expansion pretreated for 2 hrs followed by VSV pseudotyped EBOV-GP-GFP infection for 2 to 6 hrs by uranyl acetate staining based transmission electron microscopic method; assay type: functional, subcellular
In short: (§4)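 HeLa cells mock-treated or treated 2 h with compound, then left uninfected or infected with rVSV-EBOV-GP-GFP for 2 h or 6 h. Processed for transmission electron microscopy to examine vesicular compartments.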

HeLa [15] = experiment: Induction of lysosome suppression in human HeLa cells assessed as vesicular compartment expansion pretreated for 2 hrs by uranyl acetate staining based transmission electron microscopic method; assay type: functional, subcellular; in short: as §4
[16] = Acute toxicity in C57Bl/6 mouse assessed as effect on appearance at 20 mg/kg/day, ip qd for 7 days measured twice daily for 28 days; assay type: organism-based; conditions: in vivo, 672 h
In short: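 Six healthy mice received 20 mg/kg i.p. once daily for seven doses. Behaviour and appearance observed twice daily for 28 days after the last dose.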

[17] = Clearance in mouse liver microsomes after 1 hr; assay type: ADME, Microsome; conditions: read-out: CLH
In short: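 Substrate depletion with mouse or human liver microsomes, 1 h at 37 °C. Clearance (μL/min/mg) and half-life derived.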

[18] = Drug metabolism in C57Bl/6 mouse assessed as bis-oxygenation metabolite formation at 20 mg/kg/day, ip qd for 7 days measured at 24 hrs post last dose by UHPLC/MS analysis; assay type: ADME, organism-based; conditions: in vivo; in short: as §1
[19] = Drug metabolism in C57Bl/6 mouse assessed as reduction metabolite formation at 20 mg/kg/day, ip qd for 7 days measured at 24 hrs post last dose by UHPLC/MS analysis; assay type: ADME, organism-based; conditions: in vivo; in short: as §1
Cytochrome P450 3A4 [20] = target: T1, Cytochrome P450 3A4; experiment: Inhibition of CYP3A4 (unknown origin) using dibenzylfluorescein as substrate; assay type: ADME; in short: as §3

T1 sequence (P08684 whole entry): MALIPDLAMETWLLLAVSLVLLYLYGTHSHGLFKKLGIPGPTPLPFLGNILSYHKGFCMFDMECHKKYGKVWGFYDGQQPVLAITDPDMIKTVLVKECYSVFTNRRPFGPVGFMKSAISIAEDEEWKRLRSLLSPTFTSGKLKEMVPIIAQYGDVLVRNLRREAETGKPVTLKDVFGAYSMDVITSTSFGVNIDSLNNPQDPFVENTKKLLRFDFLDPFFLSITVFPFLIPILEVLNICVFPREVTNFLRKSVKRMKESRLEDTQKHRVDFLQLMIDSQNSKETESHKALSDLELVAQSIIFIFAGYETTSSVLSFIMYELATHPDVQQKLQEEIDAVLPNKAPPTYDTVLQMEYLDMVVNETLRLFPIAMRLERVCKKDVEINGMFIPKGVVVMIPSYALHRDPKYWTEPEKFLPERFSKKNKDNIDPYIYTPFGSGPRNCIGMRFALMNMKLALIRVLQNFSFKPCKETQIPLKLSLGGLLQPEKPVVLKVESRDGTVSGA
Chain of Cytochrome P450 2D6 (P10635 whole entry): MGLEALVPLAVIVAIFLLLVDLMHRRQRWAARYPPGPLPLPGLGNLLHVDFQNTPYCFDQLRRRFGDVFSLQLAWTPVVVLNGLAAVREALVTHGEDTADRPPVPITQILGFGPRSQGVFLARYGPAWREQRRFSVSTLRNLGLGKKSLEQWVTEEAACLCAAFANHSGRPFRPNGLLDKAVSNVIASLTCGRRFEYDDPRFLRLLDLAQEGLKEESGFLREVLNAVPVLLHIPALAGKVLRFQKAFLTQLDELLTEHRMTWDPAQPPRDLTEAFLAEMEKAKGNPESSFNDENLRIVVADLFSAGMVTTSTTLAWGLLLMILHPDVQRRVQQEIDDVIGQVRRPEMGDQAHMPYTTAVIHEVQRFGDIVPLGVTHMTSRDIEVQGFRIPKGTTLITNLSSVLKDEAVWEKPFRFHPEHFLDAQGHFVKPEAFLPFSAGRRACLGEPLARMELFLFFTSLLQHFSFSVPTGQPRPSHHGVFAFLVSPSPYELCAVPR
Chain of Cytochrome P450 2C19 (P33261 whole entry): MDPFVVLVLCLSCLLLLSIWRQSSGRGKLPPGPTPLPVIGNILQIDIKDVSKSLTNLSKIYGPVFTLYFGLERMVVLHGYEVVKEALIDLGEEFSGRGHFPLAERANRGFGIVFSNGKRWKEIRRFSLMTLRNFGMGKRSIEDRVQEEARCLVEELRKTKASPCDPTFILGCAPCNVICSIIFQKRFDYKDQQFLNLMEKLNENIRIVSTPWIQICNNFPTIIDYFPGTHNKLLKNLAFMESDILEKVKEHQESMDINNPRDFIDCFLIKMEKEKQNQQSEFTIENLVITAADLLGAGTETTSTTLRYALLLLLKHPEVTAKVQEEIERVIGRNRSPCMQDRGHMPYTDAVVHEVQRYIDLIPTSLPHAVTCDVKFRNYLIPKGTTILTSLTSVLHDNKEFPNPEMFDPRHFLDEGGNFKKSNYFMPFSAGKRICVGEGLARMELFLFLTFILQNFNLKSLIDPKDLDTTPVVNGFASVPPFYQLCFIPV

In the case of `Cl.Cl.Cl.Cl.c1cc(NCCN2CCOCC2)c2ccc3c(ccc4c(NCCN5CCOCC5)ccnc43)c2n1`, the Activity [1] was “Non-Toxic” and the Activity (Ebolavirus) was 90%.

For `Cl.Cl.Cl.Cl.c1cc(NCCCCN2CCOCC2)c2ccc3c(ccc4c(NCCN5CCOCC5)ccnc43)c2n1`, the Activity [2] was “Non-Toxic”, the concentration at 24 h [3] was 350 to 1200 nM and the solubility kinetic [4] was greater than 50 µg/mL. For the same compound, the Activity (Zaire ebolavirus [5]) was “Active”, the Papp A→B [6] was 39.3 to 67.2 ×10⁻⁶ cm/s and the Activity (Zaire ebolavirus [7]) was “Dose-dependent effect”. It also gave a pIC50 (Cytochrome P450 2D6) of less than 5.00, an INH (Cytochrome P450 3A4 [8]) greater than 10 µM and an Activity (Zaire ebolavirus [9]) of 50%. For the same compound, the remaining at 1 h [10] was 60%, the Drug metabolism [11] was “Metabolite_Notdetected” and the Activity (Zaire ebolavirus [12]) was “Active”. The INH (Cytochrome P450 2C19) was greater than 10 µM, the Activity [13] was “inactive” and the Activity (HeLa [14]) was “Active”. For the same compound, the Activity (HeLa [15]) was “Active”, the Activity [16] was “Non-Toxic” and the microsomal CLint [17] was 22.3 µL/min/mg. For the same compound, the Drug metabolism [18] was “Metabolite_Notdetected”, the Drug metabolism [19] was “Metabolite_Notdetected” and the INH (Cytochrome P450 3A4 [20]) was greater than 10 µM.

Reference: ChEMBL document CHEMBL4330057, “Second generation of diazachrysenes: Protection of Ebola virus infected mice and mechanism of action” (Eur J Med Chem, 2019)
